Experimental data as given in ChEMBL document CHEMBL1140214, “Antitumor activity of new substituted 3-(5-imidazo[2,1-b]thiazolylmethylene)-2-indolinones and 3-(5-imidazo[2,1-b]thiadiazolylmethylene)-2-indolinones: selectivity against colon tumor cells and effect on cell cycle-related events” (2008).

Legend:
Leukemia cell = assay: Antitumor activity against human Leukemia cells after 48 hrs by SRB assay; assay type: functional; conditions: for TGI: read-out: pTGI (converted)
How it was run: (§1)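 NCI 60-cell panel two-stage screen: a single-dose pass at 10^-5 M, then five-dose testing for active compounds. Compounds were dissolved in DMSO and tested at five 10-fold dilutions, the highest 10^-4 M (10^-3 M in some cases). Results are given as the negative log molar concentration at three end points: pGI50, pTGI (total growth inhibition) and pLC50. Means are panel-subtype averages.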

NSCLC = assay: Antitumor activity against human NSCLC cells after 48 hrs by SRB assay; assay type: functional; conditions: for GI50 / TGI: Homo sapiens, NSCLC, 48 h; for TGI: read-out: pTGI (converted); how it was run: as §1
[1] = Antitumor activity against human Colon cancer cells after 48 hrs by SRB assay; assay type: functional, Cancer cell lines; conditions: for TGI: read-out: pTGI (converted); how it was run: as §1
[2] = Antitumor activity against human CNS cancer cells after 48 hrs by SRB assay; assay type: functional, Cancer cell lines; conditions: for TGI: read-out: pTGI (converted); how it was run: as §1
Melanoma cell = assay: Antitumor activity against human Melanoma cells after 48 hrs by SRB assay; assay type: functional; conditions: for TGI: read-out: pTGI (converted); how it was run: as §1
[3] = Antitumor activity against human ovarian cancer cells after 48 hrs by SRB assay; assay type: functional, Cancer cell lines; conditions: for GI50 / TGI: Homo sapiens, Cancer cell lines, 48 h; for TGI: read-out: pTGI (converted); how it was run: as §1
[4] = Antitumor activity against human renal cancer cells after 48 hrs by SRB assay; assay type: functional, Cancer cell lines; conditions: for GI50 / TGI: Homo sapiens, Cancer cell lines, 48 h; for TGI: read-out: pTGI (converted); how it was run: as §1
[5] = Antitumor activity against human prostate cancer cells after 48 hrs by SRB assay; assay type: functional, Cancer cell lines; how it was run: as §1
[6] = Antitumor activity against human Breast cancer cells after 48 hrs by SRB assay; assay type: functional, Cancer cell lines; conditions: for GI50 / TGI: Homo sapiens, Cancer cell lines, 48 h; for TGI: read-out: pTGI (converted); how it was run: as §1
[7] = Homo sapiens, Leukemia cell, 48 h
[8] = Homo sapiens, Cancer cell lines, 48 h
[9] = Homo sapiens, Cancer cell lines, 48 h, read-out: pGI50 (converted)
[10] = Homo sapiens, Melanoma cell, 48 h, read-out: pGI50 (converted)
[11] = Homo sapiens, Melanoma cell, 48 h

SMILES	GI (Leukemia cell) [µM]	GI50 (Leukemia cell; [7]) [µM]	TGI (Leukemia cell; [7]) [µM]	GI (NSCLC) [µM]	GI50 (NSCLC) [µM]	TGI (NSCLC) [µM]	GI [1] [µM]	GI50 [1, 8] [µM]	TGI [1, 8] [µM]	GI50 [2] [µM]	GI50 [2, 9] [µM]	TGI [2, 8] [µM]	GI50 (Melanoma cell) [µM]	GI50 (Melanoma cell; [10]) [µM]	TGI (Melanoma cell; [11]) [µM]	GI [3] [µM]	GI50 [3] [µM]	TGI [3] [µM]	GI [4] [µM]	GI50 [4] [µM]	other results
Cc1cn2c(/C=C3/C(=O)N(C)c4ccccc43)c(C)nc2s1	5.01	5.01	20.9	17.78	17.8	75.9	4.57	4.57	69.2	8.71	8.71	51.3	13.18	13.2	72.4	15.49	15.5	74.1	22.39	22.4	TGI [4]: 97.7 µM; GI [5]: 21.38 µM; GI50 [5, 8]: 21.4 µM; GI [6]: 5.5 µM; GI50 [6]: 5.5 µM; TGI [6]: 55 µM
COc1ccc(OC)c(-c2nc3sccn3c2/C=C2/C(=O)N(C)c3ccccc32)c1	7.41	7.41	44.7	26.92	26.9	74.1	23.44	23.4	67.6	21.38	21.4	57.5	19.5	19.5	47.9	29.51	29.5	81.3	27.54	27.5	LC50 (concentration killing 50% of cells) (Leukemia cell; [7]): 97.7 µM; LC50 (50% lethal concentration) [1, 8]: 95.5 µM; LC50 [2, 8]: 97.7 µM; CC50 (Melanoma cell; Homo sapiens, Melanoma cell, 48 h, read-out: pLC50 (the source's name) (converted)): 87.1 µM; TGI [4]: 72.4 µM; GI [5]: 25.12 µM; GI50 [5, 8]: 25.1 µM; TGI ([5]; Homo sapiens, Cancer cell lines, 48 h, read-out: pTGI (converted)): 91.2 µM; GI [6]: 15.85 µM; GI50 [6]: 15.8 µM; TGI [6]: 53.7 µM
Cc1cn2c(/C=C3/C(=O)N(C)c4ccc(O)cc43)c(C)nc2s1	3.39	3.39	27.5	12.88	12.9	67.6	3.89	3.89	56.2	4.57	4.57	37.2	7.41	7.41	63.1	9.12	9.12	52.5	13.18	13.2	TGI [4]: 85.1 µM; GI [5]: 12.59 µM; GI50 [5, 8]: 12.6 µM; GI [6]: 4.57 µM; GI50 [6]: 4.57 µM; TGI [6]: 38 µM
